Results on 1 compound are retold here after ChEMBL document CHEMBL2384977, “Synthesis and biological evaluation of novel styryl benzimidazole derivatives as probes for imaging of neurofibrillary tangles in Alzheimer's disease” (Bioorg Med Chem, 2013).

Molecules are shown by their SMILES.

The species named for one test is Homo sapiens. The experiment in a line: Selectivity ratio of Kd(app) for amyloid beta (1 to 42) (unknown origin) aggregates to Kd(app) for recombinant human tau (441 amino acid residues) aggregates. In a few lines:
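Human 441-aa tau, expressed in E. coli, was aggregated at 1 mg/mL (MES pH 6.8, 0.1 mg/mL heparin, 37 °C, 3 days, shaking). Aβ1–42 was aggregated at 0.25 mg/mL (PBS pH 7.4, 37 °C, 42 h). Aggregates were incubated 30 min at room temperature with ligand, and fluorescence read at ex 440 nm, em 510 nm (tau) or 480 nm (Aβ). Apparent Kd came from saturation curves over six independent experiments, and the ratio is Kd(Aβ)/Kd(tau).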

Test [1] concerns the target Amyloid-beta precursor protein (Homo sapiens, UniProt P05067). The experiment in a line: Binding affinity to amyloid beta (1 to 42) (unknown origin) aggregates assessed as apparent dissociation constant after 30 mins by fluorescence spectroscopic analysis. The settings on record: read-out: Kd(app). A digest of the protocol:
(§1)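 Tau: human 441-aa tau expressed in E. coli, aggregated at 1 mg/mL in MES buffer pH 6.8 with 0.1 mg/mL heparin, 37 °C for 3 days with shaking. Abeta1-42 aggregated at 0.25 mg/mL in PBS pH 7.4, 37 °C for 42 h with shaking. Aggregates at final 10 µg/mL were incubated with ligand (final 0.02–10 µM) for 30 min at room temperature. Apparent Kd was taken from fluorescence saturation curves at ex 440 nm, em 510 nm (tau) or em 480 nm (Abeta). Mean ± SEM of six independent experiments.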

The target in test [2] is Microtubule-associated protein tau (Homo sapiens, UniProt P10636). The experiment in a line: Binding affinity to recombinant human tau (441 amino acid residues) aggregates expressed in Escherichia coli assessed as apparent dissociation constant after 30 mins by fluorescence spectroscopic analysis. The following applies: read-out: Kd(app). In a few lines: as §1
Microtubule-associated protein tau, sequence (P10636 whole entry): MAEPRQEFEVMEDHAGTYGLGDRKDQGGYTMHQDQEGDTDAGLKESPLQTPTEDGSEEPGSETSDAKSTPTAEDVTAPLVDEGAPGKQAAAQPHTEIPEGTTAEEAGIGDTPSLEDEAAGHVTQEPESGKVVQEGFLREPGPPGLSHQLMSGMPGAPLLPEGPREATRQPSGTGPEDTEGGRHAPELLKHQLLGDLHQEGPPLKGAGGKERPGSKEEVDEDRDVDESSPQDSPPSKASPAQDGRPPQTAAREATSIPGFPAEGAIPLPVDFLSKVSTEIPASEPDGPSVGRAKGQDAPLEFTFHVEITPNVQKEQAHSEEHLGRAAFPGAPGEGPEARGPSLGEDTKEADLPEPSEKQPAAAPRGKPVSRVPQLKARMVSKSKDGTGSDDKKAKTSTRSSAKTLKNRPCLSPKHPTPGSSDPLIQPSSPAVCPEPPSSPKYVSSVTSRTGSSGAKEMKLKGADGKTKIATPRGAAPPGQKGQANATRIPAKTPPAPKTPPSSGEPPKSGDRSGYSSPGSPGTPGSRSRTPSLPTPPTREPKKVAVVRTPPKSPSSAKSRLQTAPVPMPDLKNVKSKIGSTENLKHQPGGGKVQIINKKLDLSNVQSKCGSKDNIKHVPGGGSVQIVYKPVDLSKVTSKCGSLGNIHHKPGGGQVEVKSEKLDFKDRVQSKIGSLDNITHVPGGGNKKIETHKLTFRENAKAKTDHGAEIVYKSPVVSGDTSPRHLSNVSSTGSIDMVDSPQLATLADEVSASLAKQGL

Amyloid-beta precursor protein, sequence (P05067 whole entry): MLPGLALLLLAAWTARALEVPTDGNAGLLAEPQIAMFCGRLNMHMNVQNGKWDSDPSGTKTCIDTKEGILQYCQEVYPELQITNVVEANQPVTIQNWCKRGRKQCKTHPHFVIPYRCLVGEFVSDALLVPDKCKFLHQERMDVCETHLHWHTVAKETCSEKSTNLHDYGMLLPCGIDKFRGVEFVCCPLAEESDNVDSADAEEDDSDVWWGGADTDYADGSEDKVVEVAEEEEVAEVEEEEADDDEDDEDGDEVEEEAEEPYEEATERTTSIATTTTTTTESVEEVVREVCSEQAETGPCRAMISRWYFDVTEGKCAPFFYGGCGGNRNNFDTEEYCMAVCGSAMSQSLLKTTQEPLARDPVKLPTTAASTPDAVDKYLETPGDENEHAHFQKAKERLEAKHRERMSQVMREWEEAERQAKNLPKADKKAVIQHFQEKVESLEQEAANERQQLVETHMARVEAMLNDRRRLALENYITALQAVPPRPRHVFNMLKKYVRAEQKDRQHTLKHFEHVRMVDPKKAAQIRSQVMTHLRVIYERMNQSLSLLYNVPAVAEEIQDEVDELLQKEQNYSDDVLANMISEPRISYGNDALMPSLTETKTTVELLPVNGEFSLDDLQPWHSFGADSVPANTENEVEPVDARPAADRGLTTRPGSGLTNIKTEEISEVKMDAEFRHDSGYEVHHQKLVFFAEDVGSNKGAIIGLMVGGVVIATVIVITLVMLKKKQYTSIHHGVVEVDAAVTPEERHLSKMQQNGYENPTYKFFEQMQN

Regarding `CNc1ccc(/C=C/c2nc3ccc(I)cc3[nH]2)cc1`, the Selectivity ratio in the test listed under Homo sapiens turned out to be 0.93. For the same compound, the Kd came to 420 nM in test [1] and 450 nM in test [2].
